Laboratory results published in PMC6399515 (Insect Biochemistry and Molecular Biology, 2016).

Tests used:
[1] = system: all mosquito P450s of the panel apart from CYP6Z2 (CYP6M2, CYP6P2, CYP6P3, CYP6P4, CYP9J5); assay: in vitro; details: Anopheles gambiae
[2] = system: An. gambiae Tiassalé strain; assay: Glass tube assay, ovary development of adult females, Tiassalé strain; format: in vivo, Anopheles gambiae
Procedure, shortened: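 Borosilicate glass tubes were coated with PPF at 0.55, 2.75 or 5.5 mg/m2, with an acetone-only tube as control, and used the day they were made. Per concentration, two groups of fifteen 5–7-day-old females (n = 30) were acclimated 60 min, then exposed 3 min. They were held 24 h on 10% sucrose, then five days in the insectary. Ovaries were dissected and scored normal or abnormal.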

CYP6P family and CYP6Z2 = details: Anopheles gambiae, pH 7.4
[3] = system: all mosquito P450s of the panel except CYP6Z2 and CYP6P2 (CYP6M2, CYP6P3, CYP6P4, CYP9J5); assay: in vitro; details: Anopheles gambiae

SMILES: CC1(C)C(C=C(Cl)Cl)C1C(=O)OCc1cccc(Oc2ccccc2)c1 (mixture of isomers) [Permethrin, 3-phenoxybenzyl (1R,S)-cis,trans-3-(2,2-dichlorovinyl)-2,2-dimethylcyclopropanecarboxylate]
- IC50 ([1]; pH 7.4, IC50 of DEF activity): 1 to 10 µM
- IC50 ([1]; pH 7.4, category of inhibition of DEF activity): 1 to 10 µM

SMILES: CC(COc1ccc(Oc2ccccc2)cc1)Oc1ccccn1 (stereo not shown) [PPF, pyriproxyfen]
- mosquitoes sterilized ([2]; 3 min exposure to 5.5 mg/m^2): 75%
- impact on ovary development ([2]; 3 min exposure, half of 5.5 mg/m^2): no impact
- PPF depletion (CYP6P family and CYP6Z2): 58–100%
- IC50 ([3]; pH 7.4, IC50 of DEF activity): > 10 µM
- IC50 ([3]; pH 7.4, category of inhibition of DEF metabolism): > 10 µM
